# A selection: hits, their analogues and other compounds. The true share with any hit is near 2.3%.
# ABCB1 block – human ABCB1 inhibition, ABCG2 as counter-screen. CCRF-Adr cells, JC-1 efflux, flow cytometry. inhibition, % at 6.6 µM. P08183. 190,000 tested, 0.067% active; in the data active means inhibition above about 40%;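 further: 0% = vehicle and 100% = reference inhibitor; higher value means more JC-1 retained so stronger ABCB1 efflux block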
# MEKK2 WT-MEK5 – raises or lowers MEK5 binding to wildtype human MEKK2 PB1 domain; Q9Y2U5; bead flow cytometry, Alexa488-MEK5 binding to MEKK2 WT; actives lie on both sides; binding response (% of control), % at 10 µM; 290,000 tested, 1.1% active; in the data active means binding response below about 67% or above about 130%
# MEKK2mut PB1 HTS – signal of MEK5 binding to mutant human MEKK2 PB1 domain | bead flow cytometry, Alexa488-MEK5 binding to MEKK2 mutant | percent response, % at 10 µM | 290,000 tested, 0.35% active | AID 1530; in the data active means percent response above about 24%, passing the limit was not always enough
# ABCG2 block – human ABCG2 inhibition, ABCB1 as counter-screen | inhibition, % at 6.6 µM | 190,000 tested, 0.1% active | AID 1325 | IgMXP3 cells, JC-1 efflux, flow cytometry;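 active means inhibition above 80%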;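 further: 0% = DMSO and 100% = nicardipine control wells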
#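 test system = two drug-resistant human cell lines, ABCG2 and ABCB1 | amount = 3 million cells/mL final, two lines in 1:1 ratio | reagent = JC-1 transporter substrate | doses = one concentration, 6.6 µM final | incubation = 10 min at 25 °C | signal = flow cytometric JC-1 green MFI at 530 nm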
# MEKK3 PB1 HTS – raises or lowers MEK5 binding to the human MEKK3 PB1 domain; Q99759; bead-based flow cytometry, Alexa488-MEK5 binding to MEKK3; actives lie on both sides; 0 = blocked by unlabeled MEK5, 100 = vehicle; binding response (% of control), % at 10 µM; 290,000 tested, 1.4% active;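 active means binding response more than 3 SD above or below the average of its plate-row segment, actives on both sides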;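 further: Alexa488 bead fluorescence after subtracting the streptavidin-only scavenger bead signal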
# Target sequence (Q99759 whole entry, looked up, the tested form may be a part): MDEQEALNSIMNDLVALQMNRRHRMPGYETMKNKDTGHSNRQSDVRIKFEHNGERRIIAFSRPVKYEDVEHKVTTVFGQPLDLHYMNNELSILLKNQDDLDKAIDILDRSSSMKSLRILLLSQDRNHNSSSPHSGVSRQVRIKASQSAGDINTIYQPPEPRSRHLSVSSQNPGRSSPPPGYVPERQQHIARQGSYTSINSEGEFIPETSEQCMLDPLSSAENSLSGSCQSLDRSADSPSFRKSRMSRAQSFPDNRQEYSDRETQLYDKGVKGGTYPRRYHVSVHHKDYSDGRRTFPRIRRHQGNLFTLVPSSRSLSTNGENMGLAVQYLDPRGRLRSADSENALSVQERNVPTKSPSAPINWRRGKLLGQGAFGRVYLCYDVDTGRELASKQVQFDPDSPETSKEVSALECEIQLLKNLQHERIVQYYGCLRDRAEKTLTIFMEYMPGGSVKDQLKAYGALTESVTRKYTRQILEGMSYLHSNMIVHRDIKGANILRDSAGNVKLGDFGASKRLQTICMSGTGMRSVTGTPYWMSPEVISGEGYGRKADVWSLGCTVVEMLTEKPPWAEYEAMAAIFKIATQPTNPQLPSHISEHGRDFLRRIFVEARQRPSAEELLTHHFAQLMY
# MEKK2wt confirm – raises or lowers MEK5 binding to wildtype human MEKK2, retest; 5,900 tested, 2.4% active; shares compounds with MEKK3 PB1 HTS; bead flow cytometry, Alexa488-MEK5 binding to MEKK2 WT; actives lie on both sides; binding response (% of control), % at 10 µM; in the data active means binding response below about 16% or above about 210%; inactive means in between
# MEKK2mut-MEK5 – signal of MEK5 binding to mutant human MEKK2, retest | shares compounds with MEKK3 PB1 HTS | bead flow cytometry, Alexa488-MEK5 binding to MEKK2 mutant | percent response, % at 10 µM | 5,900 tested, 2% active; in the data active means percent response mostly above about 71%, no sharp cut-off; inactive means mostly below about 38%;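 further: higher means compound restores mutant binding toward wildtype level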
# MEKK3-MEK5 inh – confirmation of inhibitors of MEK5 binding to human MEKK3; shares compounds with MEKK3 PB1 HTS; bead flow cytometry, Alexa488-MEK5 binding to MEKK3; hits give low values; binding response (% of control), % at 10 µM; 5,900 tested, 1.8% active; AID 1894;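 active means binding response below 72% of control, or above a set upper limit, though filed actives all read lower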;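 further: 100% = DMSO only wells and 0% = binding blocked by excess unlabeled MEK5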
# * marks the source's active call; other numbers are inactive results; · = no result shown; [ ] = dose if it differs, or a comment.
SMILES,ABCB1 block,MEKK2 WT-MEK5,MEKK2mut PB1 HTS,ABCG2 block,MEKK3 PB1 HTS,MEKK2wt confirm,MEKK2mut-MEK5,MEKK3-MEK5 inh
COc1ccc(Nc2nc(-c3ccccc3)c3ccccc3n2)cc1,0,132,22,3,109,·,·,·
CCCCCCC(CC(=O)NCc1cccnc1)CC(=O)NCc1cccnc1,·,112,12,·,109,·,·,·
O=C(O)CCn1c(CO)nc2ccccc21,0,107,-1,1,129*,106,5,105
Cc1ccc(Cl)cc1N1CCN(C(=O)Cc2cn(C)c3ccccc23)CC1,0,117,5,2,130*,106,4,107
C/C(=N\NC(=O)C1CC1)c1ccc2c(c1)OCCO2,-1,6.0*[inhibitor],-46,12,4.0*[inhibitor],109,7,105
COc1ccc(OC)c(NC(=O)CSc2nnnn2-c2ccc3c(c2)OCO3)c1,-5,116,12,1,128*,98,-2,96
COc1ccc(SC[C@H](CC(C)C)N2CCN(C)CCC2=O)cc1,·,146*,2,·,128*,113,-1,103
Nc1nc(-c2cccc(NS(=O)(=O)c3ccccc3)c2)cs1,0,85,-12,2,82*[inhibitor],96,-7,99
Cc1ccc(S(=O)(=O)Nc2c(C)nn(C)c2C)cc1,0,98,-3,0,97,·,·,·
CCCCn1c(SCC(=O)N2CCOCC2)nnc1-c1ccoc1C,1,107,2,7,128*,104,10,105
CN(C)CCCN(C(=O)COc1ccccc1)c1nc2ccc(Cl)cc2s1,0,167*,32,7,105,154,20,106
COC(=O)C(=NNc1c(C)n(C)n(-c2ccccc2)c1=O)C(=O)OC,1,112,1,4,141*,72,-16,74
CC(C)COc1ccc(CN=C(N)N=C(N)N)cc1Cl,0,139*,25,1,106,112,1,89
Cc1cccc(C(=O)NCC(=O)N2CCOCC2)c1,·,102,1,·,104,·,·,·
COC(=O)c1ccc(C(=O)OC)c(NC(=O)CN2CCCCC2)c1,1,102,-2,9,99,·,·,·
COc1cc(O)c(C(CCN2CCCC2)c2cc(OC)c(OC)c(OC)c2)c(OC)c1 (configuration not stated),·,145*,5,·,114,118,13,103
COc1ccc(NC(=O)c2nc[nH]c2C(=O)N[C@@H](C)C(=O)OC(C)(C)C)cc1,·,101,-7,·,82*[inhibitor],88,-9,89
CCOc1ccc(C(=O)C[n+]2cccc3cc(C)ccc32)cc1,·,108,0,·,90,·,·,·
N#C/C(=C\C1=C(N2CCOCC2)C(=C\c2ccc(Cl)cc2)/CC1)C(=O)Nc1ccccc1F,8,·,-9,11,7.0*[inhibitor],72,-19,73
CC(Nc1ccc(F)cc1)=[N+](C)CCNS(=O)(=O)c1ccc(Cl)cc1,·,111,9,·,107,·,·,·
CN(C)CCCN(C(=O)COc1ccccc1)c1nc2c(F)cccc2s1,0,124,0,2,109,·,·,·
COc1ccc(/C=C/c2noc(-c3ccccc3O)n2)cc1,1,106,0,12,131*,94,0,98
CCOc1ccc(NC(=O)CCC(=O)c2ccc(F)cc2)cc1,·,100,2,·,100,·,·,·
NC(=O)CSc1nc2cc([N+](=O)[O-])ccc2n1-c1cccc(C(F)(F)F)c1,1,109,1,3,133*,106,4,106
CC(=O)Oc1ccc(C(=O)Nc2ccc(S(=O)(=O)NCC3CCCO3)cc2)cc1 (configuration not stated),·,99,5,·,102,·,·,·
SMILES,ABCB1 block,MEKK2 WT-MEK5,MEKK2mut PB1 HTS,ABCG2 block,MEKK3 PB1 HTS,MEKK2wt confirm,MEKK2mut-MEK5,MEKK3-MEK5 inh
Cc1cccc(COc2ccccc2C(=O)OCC(=O)N(C)c2c(N)n(Cc3ccccc3)c(=O)[nH]c2=O)c1,·,100,1,·,97,·,·,·
O=C(Nc1cccc(-c2cccc(F)c2)c1)C1CCN(CC2CCOC2)CC1 (configuration not stated),·,110,2,·,97,·,·,·
CCOc1cc(/C=N/NC(=O)c2nnn(-c3nonc3N)c2C)ccc1OCc1cccc(F)c1,·,101,9,·,102,·,·,·
CC(=O)Nc1cccc(-n2nnc(SCC(=O)c3ccccc3)n2)c1,·,131,27,·,129*,107,-2,105
Cc1ccccc1NC(=O)C1(NC(=O)c2cccc(N3C(=O)CSC3c3ccccc3)c2)CCCCC1 (configuration not stated),1,103,6,-3,122*,103,1,101
CCCCC1=CC2=C(c3ccco3)C(=O)C(C)(OC(=O)c3ccc(OC)cc3)C(=O)C2=CN1Cc1ccccc1 (configuration not stated),·,101,1,·,105,·,·,·
CCc1c(C)nc2cc(-c3ccc(OC)c(OC)c3)nn2c1N1CCCC1,1,-1.0*[inhibitor],-28,2,2.0*[inhibitor],106,0,109
CCS(=O)(=O)c1ccc(O)c(NC(=O)COc2ccc(C)cc2)c1,0,106,0,7,154*,109,7,101
CC1=N/C(=C\c2ccc([N+](=O)[O-])cc2)C(=O)N1c1cc(Cl)ccc1C,0,52*[inhibitor],-3,2,90,81,-17,95
CCc1ccc(CNc2ccc3c(c2)ncn3C(C)(C)C)cc1,·,111,7,·,99,·,·,·
COc1ccc(/C=C(/NC(=O)c2ccccc2)C(=O)N/N=C/c2sccc2C)cc1,0,105,1,0,133*,94,-6,98
Cc1ccc(NC(=S)NN(C)c2cc(C)nc(C)n2)cc1,0,107,1,6,129*,99,1,100
O=C(O)c1ccc(CP(=O)(c2ccccc2)c2ccccc2)cc1,·,123,11,·,122*,105,5,105
Cn1c(=O)[nH]c(=O)c2c1nc(SCC(=O)O)n2CCCc1ccccc1,·,105,7,·,100,·,·,·
COc1ccc(/C=N/n2cnc3c([nH]c4ccc(F)cc43)c2=O)cc1CN1CCCC1,·,128,15,·,108,·,·,·
CC(C)C(=O)Nc1cccc(-c2csc(-c3ccccc3)n2)c1,1,110,0,19,139*,95,-1,103
COCCC(=O)N1CCC(Oc2ccc(C(=O)N3CCCCC3COC)cc2)CC1 (configuration not stated),·,103,0,·,101,·,·,·
CCOc1ccc(NC(=O)[C@@H]2CCC(=O)N2C2OC(=O)c3ccccc32)cc1 (some centres not stated),·,99,-2,·,101,·,·,·
O=C(Nc1ccccc1F)NC1CCN(Cc2nnnn2Cc2ccc(F)cc2)CC1,0,97,-2,1,100,·,·,·

# Bioassay records: PubChem, NMMLSC
